Measured values reported in ChEMBL document CHEMBL1145075, “A new class of diamine-based human histamine H3 receptor antagonists: 4-(aminoalkoxy)benzylamines” (J Med Chem, 2003).

How the values were obtained:
Histamine H3 receptor [1] = target: T1, Histamine H3 receptor (Homo sapiens, UniProt Q9Y5N1); experiment: In vitro binding affinity for human Histamine H3 receptor by displacing N-[3H]-methylhistamine in SK-N-MC cells was determined; type: cell-based
Method in brief: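 Cloned human H3 receptor stably expressed in SK-N-MC cells; binding run per an earlier published procedure.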

Histamine H3 receptor [2] = target: T1, Histamine H3 receptor; experiment: Histamine-induced inhibition of forskolin- stimulated cAMP accumulation in SK-N-MC cells overexpressing the human Histamine H3 receptor; type: functional, cell-based; conditions: read-out: pA2 (converted)
Method in brief: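 SK-N-MC sublines stably expressing human H3 receptor plus β-galactosidase reporter driven by multiple cAMP responsive elements. Compound added to media, forskolin (5 μM final) 5 min later, then 6 h at 37 °C. Cells PBS-washed, lysed, color developed with chlorophenol red β-D-galactopyranoside, absorbance 570 nm. pA2 from Schild regression of EC50 values.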

Histamine H3 receptor [3] = target: Histamine H3 receptor (Rattus norvegicus, UniProt Q9QYN8); experiment: In vitro binding affinity for rat Histamine H3 receptor by displacing N-[3H]-methylhistamine in rat cortex membranes was determined
Histamine H3 receptor (Rattus norvegicus, UniProt Q9QYN8), sequence (Q9QYN8 whole entry): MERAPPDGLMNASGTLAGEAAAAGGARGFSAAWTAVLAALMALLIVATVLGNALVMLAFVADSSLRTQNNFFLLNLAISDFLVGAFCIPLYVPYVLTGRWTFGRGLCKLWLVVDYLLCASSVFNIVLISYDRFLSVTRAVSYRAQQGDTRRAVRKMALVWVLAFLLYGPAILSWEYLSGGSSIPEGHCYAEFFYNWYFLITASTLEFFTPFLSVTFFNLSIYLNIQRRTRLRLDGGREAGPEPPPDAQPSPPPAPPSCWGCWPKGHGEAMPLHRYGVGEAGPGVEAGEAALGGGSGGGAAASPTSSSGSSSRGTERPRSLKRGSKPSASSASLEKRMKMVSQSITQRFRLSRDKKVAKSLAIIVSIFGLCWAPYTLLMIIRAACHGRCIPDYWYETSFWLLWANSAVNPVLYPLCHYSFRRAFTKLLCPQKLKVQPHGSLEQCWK

[4] = Human plasma protein binding activity was determined; type: ADME, cell-free
Method in brief: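 Human plasma protein binding measured by an outside contract laboratory.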

[5] = stabilit in human liver microsome expressed as Half life; type: ADME; conditions: liver microsomes
Method in brief: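 Stability in human liver microsomes measured by an outside contract laboratory; reported as half-life.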

T1 sequence (Q9Y5N1 whole entry): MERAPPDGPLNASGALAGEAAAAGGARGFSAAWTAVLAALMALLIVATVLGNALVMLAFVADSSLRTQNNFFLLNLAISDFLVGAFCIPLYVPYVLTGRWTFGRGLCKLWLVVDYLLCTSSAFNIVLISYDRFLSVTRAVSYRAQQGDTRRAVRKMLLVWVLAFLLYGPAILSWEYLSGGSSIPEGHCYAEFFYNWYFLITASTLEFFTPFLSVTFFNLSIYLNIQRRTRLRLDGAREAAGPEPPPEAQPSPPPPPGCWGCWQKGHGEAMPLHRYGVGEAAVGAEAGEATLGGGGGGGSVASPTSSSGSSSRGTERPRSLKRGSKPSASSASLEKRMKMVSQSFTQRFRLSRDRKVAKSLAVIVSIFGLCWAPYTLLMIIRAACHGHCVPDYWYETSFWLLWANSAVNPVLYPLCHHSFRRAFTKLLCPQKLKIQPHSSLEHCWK

| Compound | Ki (Histamine H3 receptor [1]) [nM] | other results |
| --- | --- | --- |
| c1cc(OCCCC2CCCCC2)ccc1CN1CCCCC1 | 631 | – |
| CN1CCN(Cc2ccc(OCCCN3CCCCC3)cc2)CC1 | 1.35 | – |
| c1cc(OCCN2CCCCC2)ccc1CN1CCCCC1 | 8.91 | Kb (Histamine H3 receptor [2]): 8.91 nM |
| CCN(CC)CCOc1ccc(CN2CCCCC2)cc1 | 50.1 | – |
| c1ccc2c(c1)CCN(Cc1ccc(OCCCN3CCCCC3)cc1)C2 | 1.7 | – |
| c1ccc(NCc2ccc(OCCCN3CCCCC3)cc2)cc1 | 8.32 | – |
| CN(C)CCOc1ccc(CN2CCCCC2)cc1 | 3.89 | Kb (Histamine H3 receptor [2]): 10.5 nM |
| c1cc(OCCCN2CCCCC2)ccc1CC1CCCCC1 | 50.1 | – |
| c1ccc(CC2CCN(Cc3ccc(OCCCN4CCCCC4)cc3)CC2)cc1 | 1.51 | – |
| CCN(CC)CCCOc1ccc(CN2CCCCC2)cc1 | 1.23 | – |
| c1cc(OCCCN2CCOCC2)ccc1CN1CCCCC1 | 2.29 | – |
| c1cc(OCCCN2CCCCC2)ccc1CN1CCCCC1 [JNJ-5207852] | – | Ki (Histamine H3 receptor [3]): 0.457 nM; Binding [4]: 54%; half-life [5]: > 1440 min |

Further lines, with some results ahead:

| Ki (Histamine H3 receptor [1]) [nM] | Compound | other results |
| --- | --- | --- |
| 0.832 | c1ccc2c(c1)CCC2NCc1ccc(OCCCN2CCCCC2)cc1 (stereo not given) | – |
| 0.741 | OC1CCN(Cc2ccc(OCCCN3CCCCC3)cc2)CC1 | Kb (Histamine H3 receptor [2]): 0.229 nM |
| 0.513 | c1cc(OCCCN2CCCCC2)ccc1CNC1CCCCC1 | Kb (Histamine H3 receptor [2]): 0.195 nM |
| 0.933 | CN(C)Cc1ccc(OCCCN2CCCCC2)cc1 | – |
| 0.871 | c1cc(OCCCN2CCCCC2)ccc1CN1CCOCC1 | Kb (Histamine H3 receptor [2]): 0.537 nM |
| 0.955 | NC(=O)C1CCN(Cc2ccc(OCCCN3CCCCC3)cc2)CC1 | – |
